This sample holds only a part of the variants without activity.
B1: tRNA (parent)
chain: GUUCCGUUGGCGUAAUGGUAACGCGUCUCCCUCCUAAGGAGAAGACUGCGGGUUCGAGUCCCGUACGGAACG

Variants of: B1
Assay: yeast fitness relative to wild type (ratio to wild type); higher = fitter; tRNA-Arg(CCU), competitive growth, 37 C, YPD
Procedure, shortened: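 The tRNA-Arg(CCU) gene variants were made by chemical synthesis with a 3% per-site mutation rate at 69 sites and inserted at the native genomic locus of Saccharomyces cerevisiae. After pooling, the strains were competed in YPD at 37°C for 24 hours in six parallel replicates. Gene amplicons from the start population and each end population were read by 100-nucleotide paired-end sequencing, and Darwinian fitness relative to wild type was taken from genotype frequency changes. Genotypes needed ≥ 100 starting reads, and estimates < 0.5 were set to 0.5.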

| Variant | yeast fitness |
| --- | --- |
| C11A C22G U53C C66U | ≤ 0.5 |
| G10C G68C | 0.697 |
| C11A A43G U47C A65C | ≤ 0.5 |
| C11A A37U C49G C60G C62G | ≤ 0.5 |
| G10C G50A U59A | ≤ 0.5 |
| C11A A21C C31A G58A | ≤ 0.5 |
| C11A A37C C49G C66A | ≤ 0.5 |
| G10C C34G A42U A70C | ≤ 0.5 |
| C11A A20U | 0.681 |
| C11A A20G | 0.556 |
| G10C C33G A57G | ≤ 0.5 |
| C11A A20U U28A C60G | 0.521 |
| G10C C31U U35G | ≤ 0.5 |
| C11A A21U G41A G58A A65G | ≤ 0.5 |
| G10C C31G A45U G68C | ≤ 0.5 |
| G10C G23A U35A A40U A42U C55G | ≤ 0.5 |
| G10U U16A G25A C49U G50C | ≤ 0.5 |
| C11A A20U U32C | 0.733 |
| G10C G12C C49U G56C | ≤ 0.5 |
| G10C U13A A14G A20G C22A C24G C62G | ≤ 0.5 |
| C11A A36G C62U | 0.539 |
| C11A A14U U59C C62U | ≤ 0.5 |
| C11A A15G C61U A65U | ≤ 0.5 |
| G10C G12A C33G U47G | ≤ 0.5 |

| Variant | yeast fitness |
| --- | --- |
| C11A A14U A42G C62A C66U | ≤ 0.5 |
| C11A C24U U32G A40U U64G | ≤ 0.5 |
| C11A A43G G50C | ≤ 0.5 |
| C11A A15C C24G C61A A69C | ≤ 0.5 |
| C11A C22G G48C | 0.535 |
| C11A C27G | 0.589 |
| G10C G12A A15G A69C | ≤ 0.5 |
| G10C C33U A36G A43G | ≤ 0.5 |
| G10C G23C G48A G52A U53C C61A | 0.52 |
| C11A A14C C34A | 0.58 |
| G10C G12C G17U G39A C61U A69C | ≤ 0.5 |
| G10C G12C C33U U35G C49G | ≤ 0.5 |
| G10C G67U | 0.689 |
| G10C C31G U32C A36U A57U C60G | ≤ 0.5 |
| C11A A21C C31A C55G | ≤ 0.5 |
| C11A A21C | 0.557 |
| C11A A21U | 0.606 |
| G10U A20C C34A U53A U54G | ≤ 0.5 |
| G10C C49G A65G | 0.55 |
| G10C U54A | ≤ 0.5 |
| G10C U54G | ≤ 0.5 |
| G10C G12C | 0.645 |
| G10C G12A | 0.757 |
| C11A A20C C29U U47C A70U | ≤ 0.5 |

| Variant | yeast fitness |
| --- | --- |
| G10C G44C C55G A69U | 0.59 |
| C11A C24U G56A G67C A70G | ≤ 0.5 |
| G10C C60A C62A | 0.529 |
| C11A A42C G50C A57C C61G | ≤ 0.5 |
| C11A A45U C55U G68U | ≤ 0.5 |
| G10C U28G G39A C49A C55U | ≤ 0.5 |
| C11A A21U A43U A57G | ≤ 0.5 |
| C11A A57G C66U | ≤ 0.5 |
| G10C U35G C62G | 0.52 |
| G10C U32A C61G A70U | ≤ 0.5 |
| G10C G44A A70C | ≤ 0.5 |
| C11A C24G C34G | ≤ 0.5 |
| C11A A15G C49U C66U | ≤ 0.5 |
| G10C G12A G25C A37G | ≤ 0.5 |
| G10C C55A C61U A65C G68A | ≤ 0.5 |
| C11A A15C C24G G58A | ≤ 0.5 |
| G10C C46G U54C | ≤ 0.5 |
| G10C G48A | 0.851 |
| C11A A20G U59G | ≤ 0.5 |
| C11A A21G C34U A37G G52C A57U A69U | ≤ 0.5 |
| C11A A21U C49A | ≤ 0.5 |
| C11A A20G C62A | 0.605 |
| G10C C31A A65C A69C | ≤ 0.5 |
| C11A A20G C62A G67A | ≤ 0.5 |

| Variant | yeast fitness |
| --- | --- |
| C11A C22G C49G G68C A69C | ≤ 0.5 |
| C11A A42C A65U C66U | 0.623 |
| G10C G58C | 0.722 |
| G10C G58U | ≤ 0.5 |
| G10C G58A | 0.553 |
| G10C U32C C33A A45U | ≤ 0.5 |
| C11A C24U U32A U35C C55G | ≤ 0.5 |
| C11A A65G C66U | 0.571 |
| C11A A15G A20G C24U A37C G50A G67C | ≤ 0.5 |
| C11A C27G U32C C33U C62U A65G | ≤ 0.5 |
| G10C C34G C49U | ≤ 0.5 |
| G10C C34A C55U | ≤ 0.5 |
| G10C U19A C24U | 0.531 |
| G10C C46A A69U | 0.615 |
| C11A A20U C61U | 0.558 |
| C11A C22U C24G C30G | ≤ 0.5 |
| G10U A69U | 0.864 |
| C11A A37U G48A | ≤ 0.5 |
| C11A A15U A20G | ≤ 0.5 |
| G10C C33G U53C C55U A70G | ≤ 0.5 |
| C11A A45C | 0.563 |
| G10C U13A A43U C61A A70C | ≤ 0.5 |
| C11A A20G C55U C61A | ≤ 0.5 |
| G10U A15U C31G G50C U59C | ≤ 0.5 |

| Variant | yeast fitness |
| --- | --- |
| C11A C27A C55U G63A G67C | ≤ 0.5 |
| C11A A20U U32C G68C | ≤ 0.5 |
| G10C C49A C62U | ≤ 0.5 |
| C11A A43U C46U U47G | 0.565 |
| C11A A21C C31A C62U | ≤ 0.5 |
| C11A A20G C62U C66A | ≤ 0.5 |
| G10C U32A G38C U64C | ≤ 0.5 |
| C11A A21G C34U A37G G58A | ≤ 0.5 |
| C11A C24G C30G C55G | ≤ 0.5 |
| C11A A20C C24U C55G | 0.617 |
| C11A C24G C34G A36G | ≤ 0.5 |
| G10C C61G | 0.656 |
| G10C C61U | 0.792 |
| C11A A45C C55U | 0.517 |
| C11A A21C G39C | ≤ 0.5 |
| C11A A21C U64A | 0.688 |
| C11A A65C | 0.607 |
| C11A A37C C49G | ≤ 0.5 |
| C11A A42G U53G | ≤ 0.5 |
| C11A C27G C55A C61G | ≤ 0.5 |
| G10U C27G G39A G67A | ≤ 0.5 |
| G10C U19A | 0.612 |
| G10C U19G | 0.552 |
| G10C C34G U54C G67U | ≤ 0.5 |

| Variant | yeast fitness |
| --- | --- |
| G10C C34G U59A | ≤ 0.5 |
| C11A A15C A57G C61U | ≤ 0.5 |
| G10C G12C C24U C29G G68C | ≤ 0.5 |
| G10C C34G A69U A70C | 0.711 |
| C11A A37G A40G A43G G52C U59G | ≤ 0.5 |
| G10C U26A A43G C60U C62U A70C | ≤ 0.5 |
| G10C C33G A40U | 0.579 |
| C11A A40G U53C | 0.619 |
| G10C G12C C46A | ≤ 0.5 |
| G10C U13A C31A C55U | ≤ 0.5 |
| C11A C24U C34A A37U C62A C66A | 0.599 |
| C11A A37U | 0.587 |
| C11A A37G | 0.566 |
| G10C U35A A37U A43G | ≤ 0.5 |
| G10C G41A C66U | ≤ 0.5 |
| C11A A21C C34A A57U C61A | 0.539 |
| G10C C33U A40C | ≤ 0.5 |
| G10C U28G C33G C49U | ≤ 0.5 |
| G10C G23A G52C C62U | 0.55 |
| C11A A14G U19G A43C U53A C66U | 0.601 |
| C11A A15G G58C | 0.505 |
| C11A C24U C31U C61U G67A | ≤ 0.5 |
| G10C G44C U47C G52A U53C C61U | ≤ 0.5 |
| G10C G12C C46G C55U G67C | ≤ 0.5 |

| Variant | yeast fitness |
| --- | --- |
| G10C C55A | 0.568 |
| C11A A42U | 0.724 |
| G10C G63A G68C | ≤ 0.5 |
| C11A A14U A21C C46U U53C A65G | 0.575 |
| C11A A43U C46U U47G G58A | ≤ 0.5 |
| C11A A40G | 0.602 |
| G10C C31U U35G C62U | ≤ 0.5 |
| G10C U13C U32G | ≤ 0.5 |
| G10C G18C C24U C66U | ≤ 0.5 |
| C11A A14G | 0.628 |
| C11A A20U C27U U47C G50A | 0.618 |
| C11A C22G G25A C34A G41A C66A | ≤ 0.5 |
| G10C C30U G51A G63A | ≤ 0.5 |
| C11A C27G G68A | ≤ 0.5 |
| G10C C33A U35C G67C | 0.675 |
| C11A A69C | 0.671 |
| G10C C66U | 0.577 |
| C11A C27A C33G A42C C66U | ≤ 0.5 |
| C11A C24A A36G G48A | ≤ 0.5 |
| C11A C27G C61A | ≤ 0.5 |
| G10C G51A G63A | ≤ 0.5 |
| C11A A21C C30U | 0.678 |
| G10C C33G C46G C62G | ≤ 0.5 |

From the RNAGym collection of RNA variant scans (doi:10.1126/science.aae0568)
